SR-BI HDL uptake = blocks mouse SR-BI lipid uptake from DiI-HDL; 320,000 compounds, 0.96% hits; ldlA[mSR-BI] CHO cells, DiI-HDL uptake fluorescence, 3 h; Q61009; inhibition, % at 12.5 µM;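 active means mean replicate inhibition of at least 70% and a set share of replicates each scoring 70 or more; inconclusive means meets just one of the two criteria; inactive means fails both criteria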
Target sequence (Q61009 whole entry, looked up): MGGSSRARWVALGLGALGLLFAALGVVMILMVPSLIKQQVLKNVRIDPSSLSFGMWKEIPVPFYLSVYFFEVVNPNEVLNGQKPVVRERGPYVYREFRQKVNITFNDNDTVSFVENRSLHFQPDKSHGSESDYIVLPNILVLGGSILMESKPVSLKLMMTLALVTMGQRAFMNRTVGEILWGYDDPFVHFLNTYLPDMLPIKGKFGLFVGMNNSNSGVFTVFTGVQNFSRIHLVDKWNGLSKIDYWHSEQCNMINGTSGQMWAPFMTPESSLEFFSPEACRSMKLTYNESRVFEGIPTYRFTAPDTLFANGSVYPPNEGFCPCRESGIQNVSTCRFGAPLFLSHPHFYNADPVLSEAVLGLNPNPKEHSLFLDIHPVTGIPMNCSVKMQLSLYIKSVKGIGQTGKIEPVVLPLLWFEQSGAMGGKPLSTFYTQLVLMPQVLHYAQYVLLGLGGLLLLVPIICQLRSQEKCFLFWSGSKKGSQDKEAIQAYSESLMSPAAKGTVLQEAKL
MITF TRPM1 HTS = increases MITF-driven TRPM1 promoter luciferase signal. SK-MEL-5 TRPM1-promoter luciferase, 24 h; % of positive control, neutral wells = 0. activation, % at 12.5 µM. 300,000 compounds, 0.75% hits. AID 588334;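 active means mean activation of at least 80% with every replicate also reaching 80%; inconclusive means mean reaches 80% but some replicate falls short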
Wnt act = Wnt/beta-catenin pathway activation; activation, % at 9.35 µM; 300,000 compounds, 1.2% hits; Wnt/beta-catenin reporter cell assay, activator, plate reader; in the data active means activation above about 30%, passing the limit was not always enough; inconclusive means no clear call, values can overlap the other calls
HSF1 activator = increases HSF-1 driven luciferase reporter signal; NIH3T3-HGL HSF-1 luciferase reporter, MG132, 8 h; 100% = twice DMSO control signal; activation, % at 9 µM; 300,000 compounds, 1.7% hits; AID 504408;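 active means mean replicate activation of at least 50% with a set share of replicates each reaching 50%; inconclusive means only one of those two conditions met; inactive means mean below 50% and too few replicates reaching it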
SR-BI DiI-HDL act = enhances SR-BI lipid uptake from DiI-HDL. 320,000 compounds, 0.096% hits. activation, % at 12.5 µM. CHO ldlA[mSR-BI] cells, DiI-HDL uptake fluorescence, 3 h; 100 = double the neutral-control signal;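 active means mean replicate activation of at least 60% and every replicate at or above 60%; inconclusive means mean or all-replicate condition met, but not both; inactive means mean below 60% and not all replicates reaching 60%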
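Material: SR-BI-overexpressing, LDLR-lacking CHO cells | Dosing: Single compound concentration, delivered by pin transfer | Probe or stimulus: Labelled HDL, 10 µg/mL | Signal: Bottom-read cell fluorescence after medium removal, ex 550/em 595 nm | Schedule: 3 h, 37 °C | Evaluation: HDL uptake via cellular fluorescence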
A number is an active result; – = inactive; ? = inconclusive; · = no result shown. Compounds with a hit are over-represented: about 3.6% of the library has one in this group of screens.

SMILES | SR-BI HDL uptake | MITF TRPM1 HTS | Wnt act | HSF1 activator | SR-BI DiI-HDL act
O=C(N=Nc1c(O)n(Cc2ccccc2)c2ccccc12)c1ccc(O)cc1 | – | 150.4 | · | 62.1 | –
CC(=O)/C=C1/C(=O)Nc2ccccc21 | – | – | – | 187 | –
COc1ccc(/C(C)=N/Nc2ncc(Cl)cc2Cl)c(O)c1 | 106 | – | – | – | –
C[C@@H]1CN([C@H](C)CO)C(=O)CCCn2nncc2CO[C@@H]1CN(C)C(=O)Nc1ccccc1 | · | · | – | · | ·
CCOc1ccc(N2C(=O)/C(=C\c3ccc(O)c(OC)c3)S(=O)(=O)C2c2cccc([N+](=O)[O-])c2)cc1 (configuration not stated) | – | – | – | 112 | –
O=c1cc(CN(Cc2ccccc2)Cc2ccccc2)c2c(ccc3ccccc32)o1 | · | · | – | · | ·
COc1ccc(N2CC(C(=O)Nc3cccc(S(=O)(=O)N4CCCC4)c3)CC2=O)c(OC)c1 (configuration not stated) | – | – | – | – | –
Cc1ccc(OC(=O)c2ccc(C)c(C)c2)cn1 | – | – | – | 54.0 | –
Cc1ccc2nc(Nc3ccccc3)c(C=O)c(=O)n2c1 | – | – | – | – | –
O=C(O)c1ccc(-c2nc(-c3ccc(Cl)cc3Cl)cs2)cc1 | – | ? | – | – | –
COc1ccc(C(=O)/C=C/c2ccc(N3CCCCC3)c([N+](=O)[O-])c2)cc1 | – | – | – | – | –
COC(=O)c1ccc2c(c1)C(=O)/C(=C/c1ccc(C)cc1)O2 | – | – | – | – | –
CCOc1cc(N2CCOCC2)c(OCC)cc1NC(=O)C(NC(=O)c1c(F)cccc1F)C(C)C (configuration not stated) | – | · | – | · | –
CC(=O)Nc1ccccc1OCC(=O)c1ccc2c(c1)OCO2 | – | · | 36.9 | – | –
O=C(NCc1ccccc1)C1=C[C@@H](c2ccccc2)C[C@@H](OCc2ccc(CO)cc2)O1 | – | – | – | – | –
Cc1ccc2nc(SCc3cccc([N+](=O)[O-])c3)nc(C)c2c1 | – | · | – | – | –
COc1ccc(C=C(c2ccc(OC)cc2)c2ccc(OC)cc2)cc1 | 72 | – | · | – | –
O=C(NC(=S)Nc1cccc([N+](=O)[O-])c1)c1ccccc1 | – | · | 32.2 | – | –
CC(C)N1CCCC(C)(C(=O)Nc2ccccc2)C1 (configuration not stated) | · | · | – | · | ·
c1ccc(-c2ccccc2-c2nc(-c3ccncc3)no2)cc1 | – | – | · | – | –
Cc1cc2c(c(=O)o1)[C@@]1(C(=O)N(C)c3ccccc31)C1=C(CCC1=O)O2 | · | · | – | · | ·
Nc1ccn([C@@H]2O[C@H](C(=O)N3CCN(c4ccc(Cl)cn4)CC3)[C@@H](O)[C@H]2O)c(=O)n1 | · | · | – | · | ·
Cc1c(C)c2c(OCC(=O)NCC3CCC(C(=O)O)CC3)cc3c(c2oc1=O)CCC(C)(C)O3 (configuration not stated) | · | · | – | · | ·
COc1ccc(C2OCC(C)(C)CO2)cc1OC | – | – | – | · | 77
Cc1nc2cc[nH]n2c(=O)c1CCc1ccccc1 | · | · | – | · | ·
SMILES | SR-BI HDL uptake | MITF TRPM1 HTS | Wnt act | HSF1 activator | SR-BI DiI-HDL act
CCCCNC(=O)C[C@@H]1C[C@@]2(C(=O)OCC)CCC=C2N(CCC2=CCCCC2)C1=O | · | · | – | · | ·
O=C(CNc1ccc2ccccc2c1)N/N=C/c1ccc(OC(=O)/C=C/c2ccco2)cc1 | – | – | 51 | – | –
C/C(=N\NC(=S)Nc1cc(S(=O)(=O)N2CCOCC2)ccc1Cl)c1ccc(N2CCOCC2)cc1 | 102.2 | – | – | – | –
O=C(O)c1ccc(S(=O)(=O)N2CCC(n3nnc4cc(C(F)(F)F)ccc43)CC2)cc1 | – | – | – | – | –
COCCNC(=O)c1noc2c1CCc1cc(OC)ccc1-2 | – | – | · | 77 | –
CC(C)OC(=O)c1ccc(NC(=O)c2ccco2)cc1 | – | 110 | – | – | –
CC1=C(C(=O)N2CCCCCC2)CC(CC(=O)NCCCN(C)C)C(=O)N1Cc1ccc(F)cc1 (configuration not stated) | · | · | – | · | ·
CCOC(=O)c1cnc[nH]c1=O | – | – | – | · | –
Clc1cnc(N/N=C/c2cccs2)c(Cl)c1 | – | ? | · | – | –
COC(=O)[C@]12CCCCC=C1N(CCc1ccc(OC)c(OC)c1)C(=O)[C@H](CC(=O)N1CCC(c3ccccc3)CC1)C2 | · | · | – | · | ·
COc1cccc(-c2nnn(CC(C)=O)n2)c1 | – | 82 | · | ? | –
COc1ccc(C(=O)/C=C/Nc2cccc(C)n2)cc1OC | – | 93.4 | · | – | –
Cc1ccc(-n2c(O)c(C=NCc3ccccn3)c3ccccc3c2=O)cc1 | – | – | 61 | – | –
COc1cc(/C=C2/SC(=S)N(CCC(=O)N3CCN(C)CC3)C2=O)cc(OC)c1OC | · | · | – | · | ·
CCCC(=O)Nc1ccc2c(c1)COC2=O | – | – | – | – | –
O=C(c1ccco1)c1coc2c1cc(O)c1ccccc12 | – | – | – | 68 | –
O=C1NC(c2ccccc2Cl)=N/C1=C/c1ccco1 | – | – | 52.7 | – | –
O=C1C(NS(=O)(=O)c2ccccc2)=C(N2CCN(c3ccc(F)cc3)CC2)C(=O)c2ccccc21 | 87 | – | – | – | –
CCOC(=O)[C@]12CCC=C1N(Cc1ccc3c(c1)OCO3)C(=O)[C@H](CC(=O)N1CCN(C(=O)c3ccco3)CC1)C2 | · | · | – | · | ·
CN1c2ccsc2/C(=N/Nc2ccc(F)cc2)CS1(=O)=O | – | – | – | – | –
CCc1cc(SC#N)cc(C)c1N | · | – | – | – | ·
Cn1c(=O)c2c(-c3ccccc3)n(-c3ccccc3S)cc2n(C)c1=O | · | · | – | · | ·
O=C(CSCc1ccc(Br)cc1)N1CCCC1 | – | – | – | 57 | –
CCOc1ccc(OCc2ccc(C(=O)N3CCCCC3)o2)cc1 | – | – | – | – | –
COc1ccc(/C=C/C(=O)NCC(=O)N/N=C/c2cc(Br)ccc2OCc2ccccc2)cc1 | 79 | – | · | – | –
SMILES | SR-BI HDL uptake | MITF TRPM1 HTS | Wnt act | HSF1 activator | SR-BI DiI-HDL act
CCOC(=O)c1c(NC(=O)CN2CCCc3ccccc32)sc(C(C)=O)c1C | – | – | · | 50.2 | –
CSc1ccccc1NC(=O)C(=O)c1c[nH]c2ccccc12 | – | – | – | 61.5 | –
COc1ccc2c(c1)CCc1c(C(=O)NC3CCCCC3)noc1-2 | – | 91 | · | – | –
CCN(CC)c1ccc(/C=N/NC(=O)c2cccc(S(=O)(=O)N3CCOCC3)c2)c(O)c1 | 113.7 | – | – | – | –
O=S(=O)(c1ccc(-n2cnnn2)cc1)N1CCNCC1 | – | – | – | 83 | –
O=C(Cc1nc2ccccc2[nH]c1=O)c1ccccc1 | – | – | 33 | – | –
O=C(c1ccc(Cl)cc1)N1CCc2ccccc21 | – | · | – | – | –
CN(C(=O)c1ccco1)c1nc(-c2ccc(F)cc2)cs1 | – | 80 | – | 83 | –
COc1cc(Nc2cc(C)n(-c3ccc(Cl)c(OC)c3)c(=O)c2)ccc1Cl | · | · | – | · | ·
O=C(c1cc([N+](=O)[O-])cc([N+](=O)[O-])c1)N(Cc1nnc(-c2ccccc2Cl)o1)C1CC1 | – | – | – | – | –
